The values that follow come from ChEMBL document CHEMBL1148734, “Structure-activity relationships of phenyl-furanyl-rhodanines as inhibitors of RNA polymerase with antibacterial activity on biofilms” (J Med Chem, 2007).

Values after ≈ are worked out from the molar mass of the structure shown. Active and inactive are the calls of the source. No cut-off for these calls is given here.

For orientation: inhibition means the relative decrease from the control value, in per cent. Low readings indicate a response near the control, high ones a response far below the control. A word on the IC50: it is the concentration at which inhibition is half-maximal. As a reminder, the MIC is the lowest concentration that inhibits growth of the organism.

Data set [1] relates to Escherichia coli. Kind of data set: Inhibition of RNA polymerase sigma-70 transcription in Escherichia coli at 10 uM. In kind it is functional.
The nature of data set [2]: Inhibition of Escherichia coli RNA polymerase sigma-70 factor.
Data set [3] has as its system Staphylococcus epidermidis. The experiment in a line: Antibacterial activity against Staphylococcus epidermidis CIP 105777. The class given is functional.
Data set [4] deals with Escherichia coli. The experiment in a line: Antibacterial activity against Escherichia coli tolC CGSC 5633. In kind it is functional.
In another data set the target is Albumin (Homo sapiens, UniProt P02768). Kind of data set: Binding affinity to HSA by SPR method. In kind it is ADME. To be noted: isolated protein. The method in brief:
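SPR at 25 °C; HSA amine-coupled on CM5 chip (9000–11 000 RU). Compounds at 50 µM in PBS with 5% DMSO, 30 µL/min, duplicate 60 s injections over HSA and reference surfaces. Double referencing with buffer blanks; DMSO bulk correction from calibration curve (4.5–5.8% DMSO).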

The subject of the next data set is Clostridioides difficile. The experiment in a line: Antibacterial activity against Clostridium difficile DSM 1296. The class given is functional.
A further data set concerns Streptococcus pneumoniae. Kind of data set: Antibacterial activity against Streptococcus pneumoniae CIP 103566. The class given is functional.
The subject of data set [5] is Staphylococcus aureus. Kind of data set: Antibacterial activity against multidrug resistant Staphylococcus aureus 49589. The class given is functional. The method in brief:
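Broth microdilution MIC following CLSI. Compounds were predissolved in DMSO and tested as serial 2-fold dilutions at final 100 to 0.4 µg/mL. Inoculum was 5 × 10⁵ CFU/mL, and plates were read after 18 h at 37 °C.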

Data set [6] relates to Staphylococcus epidermidis. The experiment in a line: Antibacterial activity against Staphylococcus epidermidis 40004. The class given is functional.
Data set [7] concerns Staphylococcus epidermidis. Kind of data set: Antibacterial activity against Staphylococcus epidermidis 48155. In kind it is functional.
The subject of data set [8] is Escherichia coli. The experiment in a line: Antibacterial activity against Escherichia coli tolC CGSC 5633 in presence of 1% HSA. In kind it is functional, organism-based.
Data set [9] concerns Staphylococcus aureus. Kind of data set: Antibacterial activity against Staphylococcus aureus CIP 76.25. In kind it is functional.
Data set [10] has as its system Staphylococcus epidermidis. Kind of data set: Antibacterial activity against Staphylococcus epidermidis RP62A. The class given is functional.
A further data set concerns Bacillus anthracis. The experiment in a line: Antibacterial activity against Bacillus anthracis 9131. The class given is functional.
The subject of a further data set is CHO. Kind of data set: Cytotoxicity against CHO cells. In kind it is cell-based, Cricetulus griseus. To be noted: chinese hamster. In a few lines:
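CHO cells grown in RPMI with 5% fetal calf serum, then exposed to compounds 24 h at 37 °C without serum. MTT added at 300 µg/mL final, 3 h at 37 °C dark; acidified isopropanol added, 1 h at room temperature; OD at 595 nm.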

The test system of data set [11] is Staphylococcus epidermidis. The experiment in a line: Antibacterial activity against Staphylococcus epidermidis 48155 biofilms assessed as bacterial count per well at 8 times MIC after 24 hrs. The class given is functional. The method in brief:
(§1)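 Biofilms from 10⁷ CFU/mL inoculum in MHB grown 24 h at 37 °C, rinsed, then exposed 24 h at 37 °C without shaking in MHB to compound at 8× MIC. Washed, DMSO-lysed, ATP bioluminescence read (luciferase/D-luciferin buffer, pH 7.25). Strain-specific luminescence-to-Log₁₀ CFU/well equations used; triplicate.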

Data set [12] has as its system Staphylococcus epidermidis. Kind of data set: Antibacterial activity against Staphylococcus epidermidis RP62A biofilms assessed as bacterial count per well at 8 times MIC after 24 hrs. The class given is functional. In a few lines:
as §1

Data set [13] concerns Staphylococcus epidermidis. The experiment in a line: Antibacterial activity against Staphylococcus epidermidis 40004 biofilms assessed as bacterial count per well at 8 times MIC after 24 hrs. In kind it is functional. In a few lines: as §1

Sequence of Albumin (P02768 whole entry): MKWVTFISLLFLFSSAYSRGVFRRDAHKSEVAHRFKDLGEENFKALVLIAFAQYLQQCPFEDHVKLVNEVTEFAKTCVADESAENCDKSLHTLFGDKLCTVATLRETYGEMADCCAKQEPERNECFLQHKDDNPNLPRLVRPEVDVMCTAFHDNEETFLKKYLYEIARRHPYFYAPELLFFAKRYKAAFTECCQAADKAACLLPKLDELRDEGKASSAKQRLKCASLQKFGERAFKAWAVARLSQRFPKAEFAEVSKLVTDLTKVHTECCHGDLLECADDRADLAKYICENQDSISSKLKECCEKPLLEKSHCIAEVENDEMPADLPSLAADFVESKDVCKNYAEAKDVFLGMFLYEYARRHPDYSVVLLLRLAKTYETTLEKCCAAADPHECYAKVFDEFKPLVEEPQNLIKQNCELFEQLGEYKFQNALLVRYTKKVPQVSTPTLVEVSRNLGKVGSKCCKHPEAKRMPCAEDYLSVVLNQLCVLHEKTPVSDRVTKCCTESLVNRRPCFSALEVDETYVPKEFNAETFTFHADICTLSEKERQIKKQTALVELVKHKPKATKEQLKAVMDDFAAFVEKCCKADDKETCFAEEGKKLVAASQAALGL

In turn, `O=C(O)c1ccc(/C=C2\SC(=S)N(Cc3ccco3)C2=O)cc1` showed an inhibition at 10 µM with Escherichia coli [1] of 5%. The molecule further yielded an IC50 in [2] of 87 µM. The MIC (in [3]; against Escherichia coli [4]) was ≥ 100 µg/mL each time.

`C=CCN1C(=O)/C(=C/c2cccc(C(=O)O)c2)SC1=S`: the IC50 in data set [2] was ≥ 100 µM. The MIC (in [3]; against Escherichia coli [4]) was ≥ 100 µg/mL each time.

For `C=CCN1C(=O)/C(=C/c2cc(C)n(CC)c2C)SC1=S`, the inhibition at 10 µM with Escherichia coli [1] was 5%. Further, the IC50 in data set [2] is ≥ 100 µM. For the same molecule, the MIC (in data set [3]; against Escherichia coli [4]) was ≥ 100 µg/mL in each case.

Molecule `C=CCN1C(=O)/C(=C/c2ccc(-c3ccc(C(=O)O)c(Cl)c3)o2)SC1=S` showed an inhibition at 10 µM in the data set on Escherichia coli [1] of 100%. Also, the Activity result at Albumin is recorded as “Active”; with CHO, “>= 100 ug ml-1”. Besides, the MIC is 12.5 µg/mL (≈ 30.8 µM) against Clostridioides difficile; 12.5 µg/mL (≈ 30.8 µM) with Streptococcus pneumoniae; 50 µg/mL (≈ 123 µM) against Staphylococcus aureus [5]; 6.25 µg/mL (≈ 15.4 µM) in data set [6]; 12.5 µg/mL (≈ 30.8 µM) in [7]; 50 µg/mL (≈ 123 µM) against Staphylococcus aureus [9]. Besides, the MIC in [10] is 6.25 µg/mL (≈ 15.4 µM); against Bacillus anthracis, 3.13 µg/mL (≈ 7.71 µM); in data set [3], 6.25 µg/mL (≈ 15.4 µM); with Escherichia coli [4] it was 25 µg/mL (≈ 61.6 µM). Also, in the data set with Escherichia coli [8], the outcome was inactive.

Take `C=CCN1C(=O)/C(=C/c2ccc(C)o2)SC1=S`: the inhibition at 10 µM in the data set with Escherichia coli [1] is 3%. Further, in [2], the IC50 was ≥ 100 µM. For the same molecule, the MIC (in data set [3]; with Escherichia coli [4]) was ≥ 100 µg/mL each time.

`C=CCN1C(=O)/C(=C/c2c[nH]c3c(C(=O)O)cccc23)SC1=S` showed an inhibition at 10 µM with Escherichia coli [1] of 95%. Moreover, the MIC came to 25 µg/mL (≈ 72.6 µM) against Clostridioides difficile; 50 µg/mL (≈ 145 µM) with Streptococcus pneumoniae; 50 µg/mL (≈ 145 µM) against Staphylococcus aureus [5]; 25 µg/mL (≈ 72.6 µM) in [6]; 25 µg/mL (≈ 72.6 µM) in data set [7]; 50 µg/mL (≈ 145 µM) against Staphylococcus aureus [9]. Besides, the MIC in data set [10] was 25 µg/mL (≈ 72.6 µM); against Bacillus anthracis, 12.5 µg/mL (≈ 36.3 µM); in data set [3], 25 µg/mL (≈ 72.6 µM); against Escherichia coli [4] it was ≥ 100 µg/mL. Besides, in the data set on CHO, the Activity result is on record as “>= 100 ug ml-1”.

`C=CCN1C(=O)/C(=C/c2ccc(-c3ccc(CCC(=O)O)cc3)o2)SC1=S` registered an inhibition at 10 µM with Escherichia coli [1] of 68%. For the same molecule, the Activity entry is “Active” at Albumin and “>= 100 ug ml-1” in the data set on CHO. Moreover, the MIC in the data set on Clostridioides difficile was 50 µg/mL (≈ 125 µM); with Streptococcus pneumoniae, ≥ 100 µg/mL; against Staphylococcus aureus [5], 25 µg/mL (≈ 62.6 µM); in data set [6], 25 µg/mL (≈ 62.6 µM); in data set [7], 12.5 µg/mL (≈ 31.3 µM); in the data set on Staphylococcus aureus [9] it was 25 µg/mL (≈ 62.6 µM). Moreover, the MIC came to 25 µg/mL (≈ 62.6 µM) in [10], 12.5 µg/mL (≈ 31.3 µM) in the data set with Bacillus anthracis, 25 µg/mL (≈ 62.6 µM) in [3] and 12.5 µg/mL (≈ 31.3 µM) with Escherichia coli [4]. Besides, the result in the data set with Escherichia coli [8] was inactive.

The molecule `C=CCN1C(=O)/C(=C/c2ccc(-c3ccc(O)cc3)o2)SC1=S` gave an inhibition at 10 µM with Escherichia coli [1] of 84%. Also, the MIC in the data set with Clostridioides difficile is 50 µg/mL (≈ 146 µM); in the data set on Streptococcus pneumoniae, 25 µg/mL (≈ 72.8 µM); against Staphylococcus aureus [5], 25 µg/mL (≈ 72.8 µM); in [6], 12.5 µg/mL (≈ 36.4 µM); in data set [7], 12.5 µg/mL (≈ 36.4 µM); in the data set with Staphylococcus aureus [9] it was 6.25 µg/mL (≈ 18.2 µM). The MIC is 12.5 µg/mL (≈ 36.4 µM) in [10], 6.25 µg/mL (≈ 18.2 µM) with Bacillus anthracis, 12.5 µg/mL (≈ 36.4 µM) in data set [3] and 3.13 µg/mL (≈ 9.11 µM) in the data set on Escherichia coli [4]. Also, the Activity entry with CHO is recorded as “>= 100 ug ml-1”.

In turn, `C=CCN1C(=O)/C(=C/c2ccc(-c3ccc(C(=O)O)cc3)o2)SC1=S` returned an inhibition at 10 µM in the data set with Escherichia coli [1] of 98%. For the same molecule, the Activity result on Albumin is on record as “Active”; in the data set with CHO it was “>= 100 ug ml-1”. For the same molecule, the minimal inhibitory concentration (MIC) is ≥ 100 µg/mL against Clostridioides difficile; ≥ 100 µg/mL against Streptococcus pneumoniae; ≥ 100 µg/mL with Staphylococcus aureus [5]; 6.25 µg/mL (≈ 16.8 µM) in [6]; 3.13 µg/mL (≈ 8.43 µM) in [7]; ≥ 100 µg/mL in the data set with Staphylococcus aureus [9]. Also, the MIC is 3.13 µg/mL (≈ 8.43 µM) in data set [10], 3.13 µg/mL (≈ 8.43 µM) against Bacillus anthracis, 3.13 µg/mL (≈ 8.43 µM) in [3] and 12.5 µg/mL (≈ 33.7 µM) against Escherichia coli [4]. Also, the outcome in the data set with Escherichia coli [8] was inactive.

For `C=CCN1C(=O)/C(=C/c2cc(C)n(-c3cccc(C(=O)O)c3)c2C)SC1=S`, the log10CFU/ml turned out to be 1.8 in data set [11], 2.8 in data set [12] and 2.3 in data set [13]. Moreover, the inhibition at 10 µM in the data set on Escherichia coli [1] amounted to 100%. Moreover, the MIC in the data set with Clostridioides difficile stood at 6.25 µg/mL (≈ 15.7 µM); in the data set on Streptococcus pneumoniae, 25 µg/mL (≈ 62.7 µM); with Staphylococcus aureus [5] it was 25 µg/mL (≈ 62.7 µM); in [6], 50 µg/mL (≈ 125 µM); in data set [7], 25 µg/mL (≈ 62.7 µM); in the data set on Staphylococcus aureus [9] it was 50 µg/mL (≈ 125 µM). The MIC in data set [10] came to 25 µg/mL (≈ 62.7 µM); with Bacillus anthracis, 6.25 µg/mL (≈ 15.7 µM); in data set [3], 25 µg/mL (≈ 62.7 µM); in the data set on Escherichia coli [4], 50 µg/mL (≈ 125 µM). Also, the Activity entry in the data set on CHO was “>= 100 ug ml-1”.

In the case of `C=CCN1C(=O)/C(=C/c2ccc(-c3cccc(C(=O)O)c3)o2)SC1=S`, in the data set with Escherichia coli [1], 10 µM produced 97% inhibition. The Activity result was “Active” at Albumin and “>= 100 ug ml-1” in the data set with CHO. The MIC with Clostridioides difficile turned out to be 12.5 µg/mL (≈ 33.7 µM); with Streptococcus pneumoniae it was 50 µg/mL (≈ 135 µM); in the data set with Staphylococcus aureus [5] it was 25 µg/mL (≈ 67.3 µM); in data set [6], 25 µg/mL (≈ 67.3 µM); in data set [7] it was 25 µg/mL (≈ 67.3 µM); in the data set on Staphylococcus aureus [9] it was 12.5 µg/mL (≈ 33.7 µM). The MIC in [10] is 12.5 µg/mL (≈ 33.7 µM); in the data set on Bacillus anthracis, 6.25 µg/mL (≈ 16.8 µM); in data set [3], 3.13 µg/mL (≈ 8.43 µM); against Escherichia coli [4] it was 6.25 µg/mL (≈ 16.8 µM). Besides, in the data set on Escherichia coli [8], the outcome was inactive.

For the molecule `C=CCN1C(=O)/C(=C/c2cccc(-c3cccc(C(=O)O)c3)c2)SC1=S`, the inhibition at 10 µM with Escherichia coli [1] turned out to be 26%. In addition, the MIC with Clostridioides difficile is 12.5 µg/mL (≈ 32.8 µM); in the data set with Streptococcus pneumoniae, ≥ 100 µg/mL; in the data set with Staphylococcus aureus [5], 25 µg/mL (≈ 65.5 µM); in data set [6], 50 µg/mL (≈ 131 µM); in data set [7] it was 50 µg/mL (≈ 131 µM); against Staphylococcus aureus [9], ≥ 100 µg/mL. Further, the MIC in [10] was 25 µg/mL (≈ 65.5 µM); in the data set with Bacillus anthracis it was 12.5 µg/mL (≈ 32.8 µM); in data set [3], 25 µg/mL (≈ 65.5 µM); against Escherichia coli [4], ≥ 100 µg/mL. The Activity entry with CHO is on record as “>= 100 ug ml-1”.
